The structures appear in SMILES notation. Calls of active or inactive are those of the source. The calls are words filed in the database; no cut-off is given here.

The species entered for assay [1] is Rattus norvegicus. In words: Inhibition of IRE1alpha in rat INS-1 cells assessed as suppression of tunicamycin induced spliced XBP1 mRNA levels at 20 uM after 4 to 24 hrs in by qRT-PCR method. Type of assay: cell-based. The method in brief: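 Spliced XBP1 mRNA in INS-1 cells (4×10^5/well, 6-well plates) measured by qRT-PCR with splicing-specific primers after Tm 0.1 µg/mL ± compound 20 µM or DMSO for the indicated times. Expressed as fold-increase over untreated control; 3 replicate wells, representative of 3 experiments, SD.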
On the technique in general: In qPCR the cycle at which signal appears reflects the starting amount.

The subject of assay [2] is INS1. The assay can be described thus: Protection against tunicamycin induced endoplasmic reticulum stress in rat INS-1 cells assessed as increase in cell viability at 20 uM after 24 hrs by live-cell phase-contrast image analysis. It counts as functional, cell-based. In outline:
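INS-1 cells treated with or without Tm 0.1 µg/mL in the presence of compound 20 µM or DMSO for 24 h; live-cell phase-contrast images acquired at 10× magnification.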

The target of assay [3] is T1, Eukaryotic translation initiation factor 2-alpha kinase 3 (Rattus norvegicus) (UniProt Q9Z1Z1).
T1 sequence (whole entry): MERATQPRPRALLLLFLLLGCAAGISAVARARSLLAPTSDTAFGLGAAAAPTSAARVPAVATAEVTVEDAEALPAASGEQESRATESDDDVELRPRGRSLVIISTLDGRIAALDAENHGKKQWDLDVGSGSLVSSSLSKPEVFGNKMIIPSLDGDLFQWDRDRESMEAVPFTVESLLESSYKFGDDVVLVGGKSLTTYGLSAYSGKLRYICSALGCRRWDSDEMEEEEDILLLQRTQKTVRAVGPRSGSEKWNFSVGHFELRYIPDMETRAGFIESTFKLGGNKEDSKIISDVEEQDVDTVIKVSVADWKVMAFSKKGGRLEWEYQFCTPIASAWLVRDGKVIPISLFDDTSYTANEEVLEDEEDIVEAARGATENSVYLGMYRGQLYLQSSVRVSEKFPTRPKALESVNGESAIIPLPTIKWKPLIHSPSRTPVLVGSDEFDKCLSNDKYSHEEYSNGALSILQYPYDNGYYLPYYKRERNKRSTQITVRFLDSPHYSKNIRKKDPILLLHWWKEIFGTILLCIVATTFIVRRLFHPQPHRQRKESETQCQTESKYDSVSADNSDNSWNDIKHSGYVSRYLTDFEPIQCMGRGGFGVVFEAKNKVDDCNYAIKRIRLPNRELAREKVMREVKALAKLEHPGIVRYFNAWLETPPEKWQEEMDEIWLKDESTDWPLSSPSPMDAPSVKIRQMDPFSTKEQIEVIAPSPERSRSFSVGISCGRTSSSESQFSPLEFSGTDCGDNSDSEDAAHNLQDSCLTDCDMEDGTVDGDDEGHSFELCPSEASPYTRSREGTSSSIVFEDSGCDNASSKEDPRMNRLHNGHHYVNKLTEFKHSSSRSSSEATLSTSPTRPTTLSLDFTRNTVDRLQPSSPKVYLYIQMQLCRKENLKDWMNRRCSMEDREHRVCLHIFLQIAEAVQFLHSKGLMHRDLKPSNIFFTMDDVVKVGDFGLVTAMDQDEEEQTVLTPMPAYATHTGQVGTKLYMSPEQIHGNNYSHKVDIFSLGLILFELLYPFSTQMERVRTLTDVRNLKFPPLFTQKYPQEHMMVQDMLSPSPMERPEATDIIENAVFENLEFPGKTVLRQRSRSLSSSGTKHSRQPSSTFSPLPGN
The assay can be described thus: Inhibition of PERK pathway in rat INS-1 cells assessed as reduction in tunicamycin induced ATF4 protein levels at 20 uM after 2 to 24 hrs by Western blot analysis. It counts as cell-based. The method in brief:
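Western blots of INS-1 cells (8×10^5/60-mm dish) treated with Tm 0.1 µg/mL ± compound 20 µM or DMSO for the indicated times. Lysates with EDTA and phosphatase inhibitors; 20 µg protein on 7% SDS-PAGE, PVDF. Primary antibodies at 1:1000 against ATF4, CHOP, cleaved caspase 3 or PARP; α-tubulin loading control; HRP secondaries. Representative of 3 experiments.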
(Immunoblotting shows a protein as a band on a membrane.)

In the next assay the test system is Pancreatic beta cell. In words: Suppression of tunicamycin impaired glucose-stimulated insulin secretion in human Beta cells at 10 to 20 uM preincubated for 48 hrs followed by glucose addition for 1 hr by ELISA. It counts as functional, cell-based. The method in brief:
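Human islets (50 of equal size) in 96-well plates given Tm 1 µg/mL plus compound for 48 h, preincubated 1 h in KRBH (pH 7.4) with 2.5 mM glucose, then stimulated 1 h with 2.5 or 20 mM glucose. Secreted insulin by human insulin ELISA, normalized to total protein by Bradford.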

In another assay the test system is Beta-TC6. In words: Protection against tunicamycin induced endoplasmic reticulum stress in mouse BetaTC6 cells assessed as increase in cell viability after 72 hrs by MTT assay. Type of assay: functional, cell-based. The method in brief: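 βTC6 cells (DMEM, 15% FBS) seeded at 3×10^3/well in 384-well plates with Tm 0.25 µg/mL ± compound or DMSO for 72 h. Viability by CellTiter-Glo (ATP luminescence) or MTT: 3 h with reagent at 37 °C, then 4 h with crystal-dissolving solution, absorbance at 570 nm. 3 replicate wells, 3 experiments.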
(Formazan colour is commonly taken as a measure of viable cells.)

Assay [4] has as its system INS1. In words: Protection against tunicamycin induced endoplasmic reticulum stress in rat INS-1 cells assessed as increase in cell viability after 3 days by CellTiter-Glo assay relative to control. Type of assay: functional. The method in brief:
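INS-1 cells at 3×10^3/well (384-well) co-treated with Tm 0.1 µg/mL and compound for 72 h; CellTiter-Glo ATP luminescence. Activity is % rescue, with Tm alone = 0% and DMSO without Tm = 100%. EC50 from ten 2-fold serial dilutions by curve fit; triplicate.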

For assay [5], the species on record is Rattus norvegicus. The assay can be described thus: Inhibition of IRE1alpha in rat INS-1 cells assessed as suppression of tunicamycin induced spliced XBP1 mRNA levels in at 20 uM after 4 to 24 hrs by agarose gel electrophoresis based RT-PCR method. Type of assay: cell-based. The method in brief: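 Total XBP1 mRNA amplified by RT-PCR from INS-1 cells treated with Tm 0.1 µg/mL ± compound 20 µM or DMSO for the indicated times. Unspliced and spliced forms resolved on agarose gel; cyclophilin A as internal control. Representative of 3 independent experiments.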

For assay [6], the target named is T1, Eukaryotic translation initiation factor 2-alpha kinase 3 (Rattus norvegicus). The assay can be described thus: Inhibition of PERK pathway in rat INS-1 cells assessed as reduction in tunicamycin induced ATF4 mRNA levels at 20 uM after 2 to 24 hrs by qRT-PCR method. Type of assay: cell-based. In outline:
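ATF4 or CHOP mRNA measured by qRT-PCR in INS-1 cells treated with Tm 0.1 µg/mL ± compound 20 µM or DMSO for the indicated times. Expressed as fold-increase over untreated control; means of 3 replicate wells, representative of 3 independent experiments, SD.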

As for `COc1ccc(CNc2nc(N3CCCCC3CO)nc3ccccc23)cc1` (racemic), the inhibition result (in the assay filed under Rattus norvegicus [1]; in assay [3]; in the assay listed under Rattus norvegicus [5]; in assay [6]) was “Active” throughout. Besides, the outcome in the assay on INS1 [2] and in the assay with Pancreatic beta cell was Active. Moreover, the Activity entry in the assay on Beta-TC6 is “Dose-dependent effect”. For the same compound, in the assay with INS1 [4], the “%max” value was found to be 80.4%.

The values above are taken from ChEMBL document CHEMBL4428057, “Discovery, Synthesis, and Evaluation of 2,4-Diaminoquinazolines as a Novel Class of Pancreatic β-Cell-Protective Agents against Endoplasmic Reticulum (ER) Stress” (J Med Chem, 2016).
